Test results: ChEMBL document CHEMBL1287769, “Investigating the activity of 2-substituted alkyl-6-(2,5-dioxopyrrolidin-1-yl)hexanoates as skin penetration enhancers” (Bioorg Med Chem, 2010)
pIC50: −log10 of the molar value.

Experiments:
[1] = Lipophilicity, log K of the compound in methanol-water mixture by HPLC; format: physicochemical
Summary of the method: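 Isocratic RP-HPLC on end-capped C18 column, methanol as organic modifier in mobile phase at various amounts, 25 °C, detection 204 nm. Dead time from KI in methanol. Capacity factor k = (tR − tD)/tD; log k used as lipophilicity index.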

[2] = Potentiation of theophylline transdermal permeation in pig ear skin after 24 hrs by Franz diffusion cells method relative to untreated control; format: functional, Sus scrofa
Summary of the method: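 Thawed full-thickness porcine ear skin, epidermis up, in vertical Franz cell (0.635 cm2 donor area). Receptor: PBS pH 7.4, 37 °C, stirred; skin equilibrated 0.5 h. Donor: enhancer 20 mg in PG 0.5 mL plus theophylline 5 mg in water 0.5 mL, sonicated; controls without enhancer. Receptor sampled at 1, 2, 4, 8, 12, 24 h, theophylline by HPLC at 280 nm. Steady-state flux from linear region; ER = flux with/without enhancer; ≥3 determinations, ≥2 animals.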

SK-N-MC = test: Antiproliferative activity against human SK-N-MC cells after 72 hrs by MTT assay; format: cell-based
Summary of the method: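 SK-N-MC cells (ATCC) grown in MEM with 10% FBS, pyruvate, non-essential amino acids, glutamine, antibiotics, fungizone at 37 °C, 5% CO2. Seeded 1.5 × 10^4 cells/well in medium with human diferric transferrin 1.25 µM ([Fe] = 2.5 µM), compounds 0–25 µM, 72 h. MTT added for 2 h, solubilized in SDS/isobutanol/HCl, read at 570 nm. IC50 = concentration reducing absorbance to 50% of untreated control; mean ± SD, n = 3.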

SMILES	log K [1]	fold change (FC) [2]	pIC50 (SK-N-MC)
CCCCCCCCCCCCOC(=O)C(CCCCN1C(=O)CCC1=O)N1CCOCC1 (stereo unspecified)	0.9221	1.92	< 5.20
CCOC(=O)C(CCCCN1C(=O)CCC1=O)N1CCCCC1=O (stereo unspecified)	-0.9565		
CCOC(=O)C(CCCCN1C(=O)CCC1=O)N1CCOCC1 (stereo unspecified)	-0.7951		
CCCCCCOC(=O)C(CCCCN1C(=O)CCC1=O)N1CCCCC1=O (stereo unspecified)	-0.2356	2.33	< 5.20
CCCCCCCOC(=O)C(CCCCN1C(=O)CCC1=O)N1CCCCC1=O (stereo unspecified)	-0.0685	2.17	< 5.20
CCCCCCCCOC(=O)C(CCCCN1C(=O)CCC1=O)N1CCCCC1=O (stereo unspecified)	0.0973	1.88	< 5.20
CCCCCCCCCOC(=O)C(CCCCN1C(=O)CCC1=O)N1CCCCC1=O (stereo unspecified)	0.2638	1.81	< 5.20
CCCCCCCCCCOC(=O)C(CCCCN1C(=O)CCC1=O)N1CCCCC1=O (stereo unspecified)	0.4285	1.63	< 5.20
CCCCCCCCCCCOC(=O)C(CCCCN1C(=O)CCC1=O)N1CCCCC1=O (stereo unspecified)	0.5894	2.36	< 5.20
CCCCCCCCCCCCOC(=O)C(CCCCN1C(=O)CCC1=O)N1CCCCC1=O (stereo unspecified)	0.7413	1.75	< 5.20
CCCCCCOC(=O)C(CCCCN1C(=O)CCC1=O)N1CCOCC1 (stereo unspecified)	-0.0736	2.11	< 5.20
CCCCCCCOC(=O)C(CCCCN1C(=O)CCC1=O)N1CCOCC1 (stereo unspecified)	0.0934	1.26	< 5.20
CCCCCCCCOC(=O)C(CCCCN1C(=O)CCC1=O)N1CCOCC1 (stereo unspecified)	0.2613	1.8	< 5.20
CCCCCCCCCOC(=O)C(CCCCN1C(=O)CCC1=O)N1CCOCC1 (stereo unspecified)	0.4177	1.49	< 5.20
CCCCCCCCCCOC(=O)C(CCCCN1C(=O)CCC1=O)N1CCOCC1 (stereo unspecified)	0.5834	1.71	< 5.20
CCCCCCCCCCCOC(=O)C(CCCCN1C(=O)CCC1=O)N1CCOCC1 (stereo unspecified)	0.7588	1.61	< 5.20
CC(=O)N(O)CCCCCNC(=O)CCC(=O)N(O)CCCCCNC(=O)CCC(=O)N(O)CCCCCN [DEFEROXAMINE]			4.77
CCCCCCCC/C=C\CCCCCCCC(=O)O [OLEIC ACID]		1.13	
